High-throughput results (PubChem)
The list is not random: actives were taken first. Their share in the collection is about 3.7%.
KCNQ1 pot – human KCNQ1 channel potentiation or activation | 310,000 tested, 0.35% active | P51787 | AID 2648 | CHO-K1 KCNQ1, thallium flux FluxOR fluorescence; stronger effect = higher value | B-score at 10 µM;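 active = fluorescence ratio B-score, a plate-corrected score, at least three library SD, with initial intensity B-score within 5 SD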
Target sequence (P51787 whole entry, looked up): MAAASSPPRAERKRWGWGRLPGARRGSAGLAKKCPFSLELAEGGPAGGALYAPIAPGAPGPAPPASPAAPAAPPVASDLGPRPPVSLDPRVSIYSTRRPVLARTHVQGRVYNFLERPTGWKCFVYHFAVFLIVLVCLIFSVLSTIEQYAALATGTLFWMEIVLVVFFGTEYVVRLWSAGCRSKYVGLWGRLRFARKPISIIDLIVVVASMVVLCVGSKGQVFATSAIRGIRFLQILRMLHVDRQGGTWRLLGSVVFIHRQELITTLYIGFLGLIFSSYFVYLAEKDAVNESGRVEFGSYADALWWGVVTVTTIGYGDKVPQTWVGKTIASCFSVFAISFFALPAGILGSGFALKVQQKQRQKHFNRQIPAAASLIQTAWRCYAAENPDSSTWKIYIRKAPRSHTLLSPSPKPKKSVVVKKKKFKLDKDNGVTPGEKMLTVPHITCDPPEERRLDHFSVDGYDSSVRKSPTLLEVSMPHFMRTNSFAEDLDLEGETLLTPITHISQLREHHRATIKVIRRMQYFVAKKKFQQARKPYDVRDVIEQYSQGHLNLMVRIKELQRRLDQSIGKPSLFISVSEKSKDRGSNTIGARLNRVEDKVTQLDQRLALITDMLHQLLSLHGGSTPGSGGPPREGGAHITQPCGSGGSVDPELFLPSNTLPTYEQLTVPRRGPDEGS
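Schedule – 37 °C overnight plating, 90-min dark dye load, 20-min compound pretreatment · System – stable KCNQ1 CHO-K1 line · Probe or stimulus – thallium- and potassium-containing depolarizing buffer · Measured by – kinetic FluxOR fluorescence, 10 s baseline plus 110 s post-stimulus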
hERG protect – hERG (human) protection from proarrhythmic block. AID 1511. CHO-hERG, FluxOR thallium flux, dofetilide IC70 present. 310,000 tested, 0.51% active. Q12809. activation (rescue from dofetilide block), less the hit threshold, % at 10 µM;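 active = activation above the mean of controls blocked by dofetilide plus 5 SD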;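 note: thallium influx through hERG after potassium depolarization seen as dye fluorescence rise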
Kir21 block – blocks the mouse Kir2.1 inward-rectifier potassium channel; HEK293-Kir2.1, FluxOR thallium flux fluorescence; stronger effect = lower value; B-score at 10 µM; 310,000 tested, 0.85% active; AID 1672;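 active = fluorescence ratio B-score at or below minus 3 SD of library scores, with starting-brightness B-score within 2 SD, cut at about -4.2 in these data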;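 note: channel flux triggered by added potassium and thallium sulfate stimulus; B-score of peak minus minimum fluorescence over baseline after thallium stimulus; more negative B-score means stronger Kir2.1 block with less thallium influx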
KCNQ1 block – human KCNQ1 channel inhibition; 310,000 tested, 1.3% active; CHO-K1 KCNQ1, FluxOR thallium flux fluorescence; stronger effect = higher value; B-score at 10 µM; P51787;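 active = compounds whose thallium flux B-score, printed positive for inhibition, exceeds three library SD while starting fluorescence stays within three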;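 note: channel opened by potassium depolarization with thallium stimulus after 20 min compound exposure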
KCNK3 inh – human KCNK3 channel inhibition, primary screen. B-score at 10 µM. CHO-KCNK3 thallium flux, FluxOR fluorescence; stronger effect = lower value. O14649. AID 602410. 340,000 tested, 0.84% active;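 active = B-score under library mean minus 4 SD, starting fluorescence ratio at most library mean plus 5 SD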;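 note: more negative B-score means stronger inhibition of thallium flux through KCNK3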
KCNK9 inh – human KCNK9 channel inhibition | Q9NPC2 | HEK293 KCNK9, FluxOR thallium flux fluorescence; stronger effect = lower value | B-score at 10 µM | 310,000 tested, 1.2% active | AID 488922;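 active = ratio B-score over 3 SD below the library mean, with starting fluorescence within 5 SD of its mean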;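 note: negative B-score means less thallium flux so channel inhibition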
* marks the source's active call; other numbers are inactive results; i = inactive; . = no result given.

SMILES	KCNQ1 pot	hERG protect	Kir21 block	KCNQ1 block	KCNK3 inh	KCNK9 inh
CCC(C)NC(=O)c1ccc(CSCc2ccccc2Cl)o1 (centres undefined)	i	1	0.02	i	i	-6.7*
Clc1ccc(/C(Cc2nc3ccccc3[nH]2)=N\Nc2ccccc2)cc1	i	-15	-0.1	9*	i	-7.2*
CCOC(=O)/C(C#N)=C/C=C1\C=Cc2ccccc2N1CC	i	-6	0.44	i	i	i
CC(C)(C)c1cc(CCC(=O)NCc2cccnc2)cc(C(C)(C)C)c1O	i	-4	-5.1*	i	i	i
C/C(=N\N(Cc1ccccc1)c1ccccc1)c1cccnc1	i	-3	-3.8	i	i	i
O=S(=O)(NCCc1ccccc1)c1ccc(Br)s1	i	-6	-4.2*	i	i	i
Cc1ccc(C)n1-c1sc2c(c1C#N)CCC(C)C2 (centres undefined)	i	-5	0.95	i	i	-7.4*
Cc1ccc(NC(=O)c2ccccc2NS(=O)(=O)c2ccc(Cl)s2)cc1	i	-13	-2	i	i	-7.5*
O=C(COc1ccc(S(=O)(=O)N2CCOCC2)cc1)Nc1ccccc1Cl	i	-8	-2	i	i	i
Cc1ccc(S(=O)(=O)NC(C)CCc2ccccc2)cc1 (centres undefined)	i	-12	-4.8*	i	i	i
Cc1ccc(NC(=O)COC(=O)c2ccc([N+](=O)[O-])o2)cc1S(=O)(=O)N1CCCCCC1	i	-11	-0.38	i	i	i
Cc1ccccc1NCC(=O)N/N=C/c1c(C)c(C(=O)c2ccc(Cl)cc2)n2ccccc12	i	-22	-0.97	7*	i	i
S=C(Nc1ccccc1)N1CCc2ccccc21	i	-10	1	i	i	i
CCC(=O)Nc1c2c(nn1-c1ccc(OC)cc1)CSC2	i	-7	1.7	i	i	i
CC(C)NC(=O)N(Cc1ccccc1)Cc1cccs1	i	-5	-0.45	i	i	i
O=C(Nc1cccc(NC(=O)c2ccco2)c1)c1ccccc1	i	-10	0.22	i	i	-7.6*
CSC1=NC(C(Cl)(Cl)Cl)N=C(c2ccccc2)N1 (centres undefined)	i	8.6*	-2	i	i	i
CC(C)CCn1nnnc1CN1CCN(c2ccccc2)CC1	i	-6	-1.1	i	i	i
Cc1nn(Cc2ccccc2Cl)c2sc(C(=O)Nc3ccccc3N3CCOCC3)cc12	i	-7	1.6	6*	i	i
COc1ccc(C(=O)NC(=S)Nc2ccc(CN3CCOCC3)cc2)cc1OC	i	-5	-0.87	i	i	i
CN(C)C(=O)c1cc(F)ccc1Sc1cc(Cl)ccc1Cl	i	-12	-5.8*	i	i	i
Cc1ccccc1NS(=O)(=O)c1cc(C(=O)Nc2ccccc2-c2ccccc2)ccc1Cl	i	-5	-1.3	i	i	-7.2*
CCn1c(=O)n(CC)c2cc(S(=O)(=O)N3CCc4ccccc43)ccc21	i	-17	-4.3*	i	i	i
Cc1ccc(CNS(=O)(=O)c2cc3c4c(c2)C(C)C(=O)N4CCC3)cc1 (centres undefined)	i	-12	-0.9	i	i	i
O=C(Nc1nc2c(s1)CCCC2)c1cccnc1	i	-12	-0.68	i	i	i
SMILES	KCNQ1 pot	hERG protect	Kir21 block	KCNQ1 block	KCNK3 inh	KCNK9 inh
COc1cccc(CN(C)C(=O)c2cccc(S(=O)(=O)N3CCN(c4ccccc4)CC3)c2)c1OC	.	.	.	.	i	.
CCC(=O)N=c1sc2c(OC)ccc(OC)c2n1C	i	-11	1.1	i	i	i
COc1ccccc1OS(=O)(=O)c1ccc(NC(C)=O)cc1	i	-3	0.41	i	i	i
O=S(=O)(c1ccccc1Br)N(CC(O)COCc1ccccc1)C1CC1 (centres undefined)	.	.	.	.	i	.
Cc1ccccc1CNS(=O)(=O)c1ccccc1[N+](=O)[O-]	i	0	-1.1	i	i	i
COc1ccc(OCc2cccc(C(=O)Nc3ccc(CN4CCCCC4)cc3)c2)cc1	i	-13	-3.1	i	i	i
O=C(C[n+]1ccc(-c2cc(C(=O)Nc3cccc(C(F)(F)F)c3)c3ccccc3n2)cc1)c1cccc([N+](=O)[O-])c1	i	-20	-1.3	7*	i	i
